Published values collected from several papers.
Lines come from different studies, so protocols differ.
FGFR2: Fibroblast growth factor receptor 2 (FGFR2, Homo sapiens, UniProt P21802)

| Structure (SMILES) | target | read-out | action | method | concentration | measurement | value |
| --- | --- | --- | --- | --- | --- | --- | --- |
| CNc1cccc2cc(C(=O)Nc3ccc(C(=O)O)cc3)c(=O)[nH]c12 | FGFR2 | enzyme activity | inhibitor | – | 10 µM | inhibition | -1% |
| Cc1cc(NC(=O)c2cccc3cc(-c4cccc5[nH]nc(N)c45)ccc23)ccc1F | FGFR2 | enzyme activity | inhibitor | – | 0.1 µM | activity vs control | 98% |
| CCN(CC)CCNC(=O)c1c(C)[nH]c(/C=C2\C(=O)Nc3ccc(F)cc32)c1C | FGFR2 | enzyme activity | inhibitor | – | 0.3 µM | inhibition | 36% |
| CN(C)C1CCN(CC#Cc2nn(C3CCCC3)c3nc(NCc4ccccc4)ncc23)C1 (centres unmarked) | FGFR2 | enzyme activity | inhibitor | FRET | 1 µM | inhibition | 8% |
| COc1cc(Cl)c(C(=O)N[C@@H](CN[C@H]2CC[C@@H](N)CC2)Cc2ccc(C#N)cc2)cc1-c1ccc(CN[C@H](C)c2ccc(C)cc2)o1 | FGFR2 | enzyme activity | inhibitor | – | 1 µM | remaining activity | 102% |
| CCN(CC)c1ccc(C2=NNC(=O)CC2C)cc1[N+](=O)[O-] (centres unmarked) | FGFR2 | enzyme activity | inhibitor | – | 10 µM | remaining activity | 115% |
| CN(c1ccnc(CNc2nc(Nc3ccc4c(c3)CC(=O)N4)ncc2C(F)(F)F)n1)S(C)(=O)=O | FGFR2 | cell-free assay | – | competition with immobilised ligand | 1 µM | remaining binding | 59% |
| Cc1cnc(NC2CCOCC2)nc1-n1cnc(C(=O)NC(CN)c2cc(F)cc(Cl)c2)c1 (centres unmarked) | FGFR2 | enzyme activity | inhibitor | radiometric | 1 µM | remaining activity | 100% |
| CNC(=O)c1cc(Oc2ccc(NC(=O)Nc3ccc(Cl)c(C(F)(F)F)c3)cc2)ccn1 | FGFR2 | enzyme activity | inhibitor | – | 0.3 µM | inhibition | 66% |
| CNCc1ccccc1-c1csc([C@H](C)Nc2nc(C)nc3cc(OC)c(OC)cc23)c1 | FGFR2 | cell-free assay | – | competition with immobilised ligand | 1 µM | remaining binding | 94% |
| CCCOc1ccc(OC)c(F)c1C(=O)c1ccc(C(=O)N[C@@H]2CNC[C@H]2NC(=O)c2ccc3[nH]ncc3c2)cc1 | FGFR2 | enzyme activity | inhibitor | – | 10 µM | remaining activity | 70% |
| CO[C@@H](C)c1c(Nc2ccc([C@H](N(C)C(=O)C3CCS(=O)(=O)CC3)C(F)(F)F)cc2)cnc2cc(Cl)nn12 | FGFR2 | cell-free assay | – | competition with immobilised ligand | 1 µM | remaining binding | 91% |
| CC(C)(C)c1nc(-c2cccc(NS(=O)(=O)c3c(F)cccc3F)c2F)c(-c2ccnc(N)n2)s1 | FGFR2 | enzyme activity | inhibitor | radiometric | 1 µM | remaining activity | 92% |
| CN([C@@H]1CCc2c(CC(=O)O)c3ccccc3n2C1)S(=O)(=O)c1ccc(F)cc1 | FGFR2 | cell-free assay | – | competition with immobilised ligand | 1 µM | remaining binding | 80% |
| Nc1ncnc2occ(-c3ccc(NC(=O)Nc4cc(C(F)(F)F)ccc4F)cc3)c12 | FGFR2 | cell-free assay | – | – | 20 µM | remaining signal | 0% |
| Cc1ccc(NC(=O)c2ccc(C)c(C(F)(F)F)c2)cc1C#Cc1nn(C2CCC(O)CC2)c2ncnc(N)c12 (centres unmarked) | Fibroblast growth factor receptor 2 (FGFR2, Homo sapiens, UniProt P21802, N549H) | cell-free assay | – | – | 10 µM | remaining signal | -1% |
| COc1cc2c(N3CCN(C(=O)Nc4ccc(OC(C)C)cc4)CC3)ncnc2cc1OCCCN1CCCCC1 | FGFR2 | cell-free assay | – | – | 0.5 µM | remaining signal | 99.8% |
| O=C(Nc1cccnn1)N1CCC(=Cc2cccc(Oc3ccc(C(F)(F)F)cn3)c2)CC1 | FGFR2 | cell-free assay | – | competition with immobilised ligand | 1 µM | remaining binding | 96% |
| CS(=O)(=O)CCNCc1ccc(-c2ccc3ncnc(Nc4ccc(OCc5cccc(F)c5)c(Cl)c4)c3c2)o1 | FGFR2 | cell-free assay | – | – | 0.5 µM | remaining signal | 96.4% |
| Cc1ccc(Nc2nccc(N(C)c3ccc4c(C)n(C)nc4c3)n2)cc1S(N)(=O)=O | FGFR2 | enzyme activity | inhibitor | – | 10 µM | inhibition | 99% |
| Cc1nc(C2CCN(C(=O)c3ccc(OC(F)(F)F)cc3N)CC2)c2ncc(N3CCN(C)CC3)cc2n1 | FGFR2 | cell-free assay | – | competition with immobilised ligand | 1 µM | remaining binding | 100% |
| Cc1ccc(C(=O)Nc2ccc(CN3CCN(C)CC3)c(C(F)(F)F)c2)cc1C#Cc1cnc2cccnn12 | FGFR2 | cell-free assay | – | – | 23.5 nM | remaining signal | 32% |
| COc1ccc(COc2ccc(Cc3cnc(N)nc3N)cc2OC)cc1 | FGFR2 | cell-free assay | – | – | 0.5 µM | remaining signal | 102% |
| O=C(Nc1cnn(-c2csc(C(=O)NC3COC3)c2)c1)Nc1ccccc1Cl | FGFR2 | enzyme activity | inhibitor | – | 5 µM | remaining activity | 95.6% |
| O=C1NC(=O)c2cc(Nc3ccc(F)cc3)c(Nc3ccc(F)cc3)cc21 | FGFR2 | cell-free assay | – | – | 0.5 µM | remaining signal | 102% |
| O=c1nc(-c2ccccn2)sc2ccccc12 | FGFR2 | cell-free assay | – | competition with immobilised ligand | 1 µM | remaining binding | 100% |
